A selection: hits, their analogues and other compounds. The true share with any hit is near 3.9%.
M1 PAM: human M1 muscarinic receptor positive allosteric modulators, primary screen, CHO-K1 cells, Fluo-8 calcium fluorescence, 1536-well; AID 588819, 2011; 360,000 tested, 0.088% active; activation, % at 3 µM; Muscarinic acetylcholine receptor M1 (Homo sapiens), P11229; CHO-K1 hM1, ACh EC20; 0% = ACh EC20, 100% = maximal ACh; in the data active = activation above about 19%, passing the limit was not always enough
TAAR1 ag: human TAAR1 agonists, primary screen, Fluo-8 calcium fluorescence, CHO RD-HGA16 cells; activation, % at 3 µM; vehicle wells 0%, saturating PEA agonist 100%; 360,000 tested, 0.99% active; Trace amine-associated receptor 1 (Homo sapiens), Q96RJ0;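 active = activation above the mean activation of all test compounds in the run plus 3 SD, cut at about 38% in these data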
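Repeats: no replicates (n 1) | Material: CHO-derived RD-HGA16 cells with stable Gα16 and human TAAR1 | Technique: Kinetic Fluo-8 calcium fluorescence | Schedule: 17-24 h seeding, 75 min 37 °C dye, 30 min RT | Evaluation: % activation from peak over basal fluorescence ratio, DMSO-to-PEA scaled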
CHRM1 antagonist: human M1 muscarinic receptor antagonists, primary screen, CHO-K1 cells, Fluo-8 calcium fluorescence, 1536-well; Muscarinic acetylcholine receptor M1 (Homo sapiens), P11229; CHO-K1 hM1, ACh EC80 antagonist; inhibition, % at 3 µM; 360,000 tested, 1.3% active; AID 588852, 2011;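 active = percent inhibition above its own plate's cutoff, namely the mean of that plate's compound wells plus 3 SD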;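 also: peak over basal fluorescence ratio during 140 s after agonist addition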
CHRM1 agonist: human M1 muscarinic receptor agonists, primary screen, Fluo-8 calcium fluorescence, CHO-K1 cells, HTS | Muscarinic acetylcholine receptor M1 (Homo sapiens), P11229 | CHO-K1 hM1, agonist mode; 0% DMSO, 100% acetylcholine EC100 | activation, % at 3 µM | 360,000 tested, 0.33% active;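 active = activation above the run's mean compound activation plus 3 SD, cut at about 16% in these data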;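 also: peak over basal fluorescence ratio within a 140 s kinetic read after compound addition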
TAAR1 antag: human TAAR1 antagonists, primary screen, Fluo-8 calcium fluorescence, CHO RD-HGA16 cells; Trace amine-associated receptor 1 (Homo sapiens), Q96RJ0; antagonist; inhibition, % at 3 µM; 360,000 tested, 1.5% active;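 active = inhibition above a per-plate cutoff, the mean inhibition of test compounds on that plate plus 3 SD, cut at about 49% in these data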
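Material: CHO RD-HGA16 cells bearing hTAAR1; compound dosing: one-point dosing, 3 µM nominal final; schedule: dye loading 75 min at 37 °C, then 30 min room temperature; measured by: calcium fluorescence with Fluo-8; control set: vehicle and agonist controls; replication: n of 1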
HTR2A ag: mouse Htr2a agonists via beta-arrestin recruitment, primary screen, cell-based, luminescence; 5-hydroxytryptamine receptor 2A (Mus musculus), P35363; CHO-K1 mHTR2A beta-arrestin complementation; percent of 30 µM serotonin response; activation, % at 7.6 µM; 360,000 tested, 0.66% active; AID 624169, 2012;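 active = activation above a run cutoff, the mean activation of all tested compounds plus 3 SD, cut at about 14% in these data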
Target sequence (P35363 whole entry, looked up): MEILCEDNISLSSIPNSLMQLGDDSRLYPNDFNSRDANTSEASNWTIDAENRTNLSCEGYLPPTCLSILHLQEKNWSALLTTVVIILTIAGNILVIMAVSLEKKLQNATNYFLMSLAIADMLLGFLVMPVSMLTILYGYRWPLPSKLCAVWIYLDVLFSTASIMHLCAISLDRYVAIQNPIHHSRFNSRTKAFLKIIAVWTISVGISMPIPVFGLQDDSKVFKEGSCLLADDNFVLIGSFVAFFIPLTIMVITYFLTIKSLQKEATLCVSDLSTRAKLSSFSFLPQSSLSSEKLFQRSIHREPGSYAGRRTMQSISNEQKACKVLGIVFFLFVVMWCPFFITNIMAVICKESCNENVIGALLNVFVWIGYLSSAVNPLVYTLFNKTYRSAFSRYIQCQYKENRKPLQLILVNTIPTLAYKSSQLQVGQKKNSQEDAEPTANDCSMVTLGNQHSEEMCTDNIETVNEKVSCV
Of the large screens only hits and unclear results are named; the others gave an inactive call.

CCCCn1c(N)c(N(CC(C)C)C(=O)CSCC(=O)Nc2ccc(C)cc2)c(=O)[nH]c1=O	none
CCC(=O)/C=C1/Sc2ccccc2N1CC	none
O=C1NC(CCO)C(=O)NC1CCO (stereo not drawn)	none
Cc1cc(NCc2ccccc2)c2ccccc2n1	none
CN(C)CC#CCC(O)(c1ccccc1)C1CCCCC1 (stereo not drawn)	CHRM1 antagonist 100.3
CN(C)CCCN(Cc1ccccc1)C(=S)Nc1ccc(SC(F)F)cc1	CHRM1 antagonist 88
CCOC(=O)C1(Cc2cccc(OC)c2)CCN(C/C=C/c2ccc(OC)cc2)CC1	CHRM1 antagonist 33
CC(C)(C)c1ccc(S(=O)(=O)N2CCC(O)(c3ccc(Cl)cc3)CC2)cc1	CHRM1 antagonist 71
O=C(C(=Cc1ccccc1)CN1CCCCC1)c1ccccc1	CHRM1 antagonist 39
Cc1cc(OC(=O)c2c(Cl)cc(Cl)cc2Cl)nc(C)n1	M1 PAM 24.4
O=[N+]([O-])c1ccc2c(c1)C(N1CCN(CCO)CC1)Cc1ccc(F)cc1S2 (stereo not drawn)	none
CC(C)C[C@H]1CN=C(Nc2ccccc2)N1CCCCc1ccccc1	TAAR1 ag 42
COc1ccc2c(c1)[C@H]1[C@H](CO2)[C@H](c2ccccc2)[C@]2(C)C(=O)Nc3ccc(C)cc3C(=O)N12	none
Cc1cccc(CCNS(=O)(=O)c2ccc3c(c2)n(C)c(=O)c(=O)n3C)c1	TAAR1 ag 39
CN(C)S(=O)(=O)c1cccc(NC(=O)COc2ccc(C(=O)c3ccccc3)cc2)c1	TAAR1 antag 50.6
CC(C)(C)c1ccc(-c2noc(-c3ccc4c(c3)CCO4)n2)cc1	none
COc1ccc(NS(=O)(=O)c2ccc(C(=O)N3CCCCCC3)cc2)cc1	CHRM1 agonist 23
CN1C(=O)Cc2cc(S(=O)(=O)N3CCN(c4ccccc4F)CC3)ccc21	none
O=C(c1cc2ccccc2o1)N1CCN(Cc2ccc3c(c2)OCO3)CC1	none
CC1CCCN(CCCNC(=O)C2CCCN(c3ncnc4c3nc3n4CCCCC3)C2)C1 (stereo not drawn)	none
Cc1nc([N+](=O)[O-])c(N2CCN(C)CC2)n1Cc1ccccc1	CHRM1 antagonist 40.5
CN(C)c1ccc(/C=C2\Oc3ccc(C#Cc4cccc(N)c4)cc3C2=O)cc1	CHRM1 antagonist 35.1, CHRM1 agonist 28.7 (no result: TAAR1 ag, TAAR1 antag)
NCCCCCc1nnc(SCC(=O)Nc2cccc(Cl)c2)o1	none
O=C1c2ccccc2C(=O)N1CCCCc1cn(C[C@H]2CC[C@@H]([C@@H]3CC[C@H](Cn4cc(CCCCN5C(=O)c6ccccc6C5=O)nn4)O3)O2)nn1	TAAR1 antag 55
Cc1ccc(C)c(S(=O)(=O)c2c[nH]c(=S)[nH]c2=O)c1	none
CC(=O)c1c(C)n(-c2ccc(Cl)cc2)c2ccc(O)cc12	none
CCn1cnc2c1c(=O)n(CC(=O)OC(C)C(N)=O)c(=O)n2Cc1ccccc1 (stereo not drawn)	none
COc1cc(/C=N/NC(=O)c2ccc(CSc3nc4ccccc4[nH]3)cc2)cc(OC)c1OC	TAAR1 antag 52
O=C1c2[nH]nc(-c3ccccc3)c2C(c2cccc(C(F)(F)F)c2)N1c1ccccc1 (stereo not drawn)	none (no result: M1 PAM, CHRM1 antagonist, CHRM1 agonist, HTR2A ag)
COc1ccc(N2CCN(Cc3nc(N)nc(Nc4ccc(C)c(Cl)c4)n3)CC2)cc1	none
CCCCN(CC)C(=O)C1CCC(CNS(=O)(=O)c2cccc3nsnc23)CC1 (stereo not drawn)	none
CC(C)CCN1CCN(CC(c2ccccc2)c2ccccc2)CC1CCO (stereo not drawn)	CHRM1 antagonist 34.8
CCCC(=O)NC(=S)Nc1cccc(NC(=O)c2ccc(Cl)cc2Cl)c1	TAAR1 antag 56.3
CCN1CCN(CCNC(=O)c2ccc(/C=C3/Sc4ccccc4N(Cc4cccc(Cl)c4)C3=O)cc2)CC1	CHRM1 antagonist 57.5, TAAR1 antag 56.0
Cc1ccc(N2CC(O)(c3cccs3)[N+]3=C2CCCC3)cc1 (stereo not drawn)	CHRM1 antagonist 40.0
Cc1ccc(Cl)cc1N1CCN(S(=O)(=O)c2cc3c(cc2C)NC(=O)CO3)CC1	none
COc1cccc(C=O)c1OCCN1C(=O)c2ccccc2C1=O	none
COc1ccc(C2N(c3ccccc3)C(=S)N3CCCN23)cc1 (stereo not drawn)	none
S=C(NCCCCN(Cc1ccc(Cl)cc1)c1ccc(Br)cn1)NCCCc1cnc[nH]1	TAAR1 ag 38.0
O=C(CCNS(=O)(=O)c1ccc2nsnc2c1)N1CCN(c2ccncc2)CC1	CHRM1 antagonist 61.8
O=C(CN1C(=O)NC2(CCCC2)C1=O)NCCc1ccc(F)cc1	none
CC(=O)N1c2ccc(S(=O)(=O)NCCc3ccccc3)cc2CC1C (stereo not drawn)	CHRM1 antagonist 29.2
C=CCN1C(=O)/C(=C\C=C2\N(C)c3ccccc3C2(C)C)SC1=S	none
C=CCOc1ccc(C=CC(=O)c2c(O)c(OC)c(OC)c(OC)c2OC)cc1	TAAR1 antag 69
COc1ccc(-c2nc(-c3ccccc3)c(-c3cccs3)[nH]2)cc1OC	none
COc1ccc(CN(C)C(=O)C(Cc2ccccc2)NC(=O)c2ccccc2)c(OC)c1OC (stereo not drawn)	TAAR1 antag 54
O=C(CSC1=NS(=O)(=O)c2cc(Cl)ccc2N1)c1ccc(Cl)cc1	none
Cc1ccc(Cl)c(OCCCN(C)Cc2ccccc2)c1	none
O=C(Nc1ccc2c(c1)OCCO2)C(=O)c1c[nH]c2ccccc12	TAAR1 antag 53.8
CCN1CCN(c2c(/C=C3\SC(=S)N(Cc4ccco4)C3=O)c(C)c(C#N)c(=O)n2C)CC1	none
CCN1CCN(c2nc3c(c(=O)[nH]c(=O)n3C)n2CCSc2nc3ccccc3s2)CC1	CHRM1 agonist 29.9
Cc1nc2ccccn2c1CN(C)C(=O)C1CCC(=O)N(CCc2cccc(F)c2)C1 (stereo not drawn)	none
CCC(=O)N1CCN(c2ccnc3cc(Cl)ccc23)CC1	none
CCOC(=O)c1ccccc1-n1c(C)cc(C2N=C(N)Nc3nc4ccccc4n32)c1C (stereo not drawn)	CHRM1 antagonist 81

Compound activity (PubChem)
